Test results published in PMC4718766 (Nature chemical biology, 2015).
Each block holds one molecule with its values, some of them ahead of it.

What was measured:
[1] = test system: HeLa cells; assay: Compound sensitivity testing; type: cell-based, human; conditions: for activity compared with (R)-DNMDP: cell viability, (R)-des-nitro analogues
Summary of the method: (§1)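 Cells per 384-well: A549 1000 (RPMI), HeLa 1000 (DMEM), MCF-7 500 (DMEM), PC3 4000 (F12-K), NCI-H2122 1000 (RPMI), NCI-H1563 1500 (RPMI); all with 10% FBS. Test compound added 24 h after plating, 48 h exposure. Readout: 25% CellTiter-Glo in PBS, 10 min, luminescence, normalized to DMSO. Dose curves: mean of 8 replicates ± s.d.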

[2] = test system: HeLa cells; assay: Rescue of DNMDP induced cytotoxicity; type: cell-based, human; conditions: 48 hours; for rescue of DNMDP cytotoxicity: DNMDP in combination, dose response; for competition with DNMDP (rescue): up to 10 µM; for rank in bioactives screen for rescue of cell death induced by DNMDP: 20 µM compound with 30 nM DNMDP, 1600 compounds
Summary of the method: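 HeLa cells (1000/well, 384-well) in DMEM with 10% FBS and 1% Pen/Strep. 24 h after plating, 1600 bioactives added at 20 µM together with cytotoxic agent at 30 nM final; 48 h incubation. Follow-up combinations used indicated PDE3/pan-PDE inhibitor concentrations with single data points. CellTiter-Glo viability expressed as percentage of untreated DMSO control.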

[3] = test system: A549 cells; assay: Cell viability; type: cell-based; conditions: Homo sapiens, A549, 48 h
Summary of the method: as §1

[4] = test system: NCI-H1734 cells; assay: Cell viability; type: cell-based, human; conditions: NCI-H1734 versus A549, 48 hours
[5] = test system: NCI-H2122 cells; assay: Compound sensitivity testing; type: cell-based; conditions: Homo sapiens, NCI-H2122, 48 h
Summary of the method: as §1

[6] = test system: MCF7 cells; assay: Compound sensitivity testing; type: cell-based; conditions: Homo sapiens, MCF7, 48 h
Summary of the method: as §1

[7] = test system: PDE3A complex with V5-tagged SIRT7 and SLFN12; assay: PDE3A immunoprecipitation and V5 immunoblot; type: cell-based, human; conditions: HeLa, 10 µM, 4 hours, co-immunoprecipitation
Summary of the method: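 HeLa cells transfected with V5-tagged SIRT7, SLFN12 or GFP constructs. At 72 h, treated 4 h with 10 µM test compound or trequinsin. Lysis in ModRipa (1% NP-40, 50 mM Tris-HCl pH 7.8, 150 mM NaCl, 0.1% deoxycholate, 1 mM EDTA). 2 mg lysate with 1 µg anti-PDE3A overnight at 4 °C, then Protein A/G beads 1 h. LDS elution; immunoblots for V5 (1:5000) and PDE3A (1:1000).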

[8] = test system: NCI-H1563 cells; assay: Compound sensitivity testing; type: cell-based; conditions: Homo sapiens, NCI-H1563, 48 h
Summary of the method: as §1

[9] = target: 234 kinases; assay: Millipore KinaseProfiler panel; type: biochemical, human; conditions: 10 µM DNMDP
[10] = test system: PC3 cells; assay: Compound sensitivity testing; type: cell-based; conditions: Homo sapiens, PC-3, 48 h
Summary of the method: as §1

[11] = test system: HeLa cells; assay: Caspase activity; type: cell-based, human; conditions: 48 hours (caspase), 36 hours (PARP)
Summary of the method: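 HeLa cells (1000/well, 384-well) in growth medium with 10% FBS; test compound added 24 h after plating. Caspase: 48 h exposure, Caspase-Glo added, luminescence read. PARP: 36 h exposure to test compound or staurosporine; NP-40 lysis; immunoblot for PARP (1:1000) and actin (1:20,000), infrared imaging.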

[12] = test system: 766 genomically characterized cancer cell lines; assay: Large-scale cell-line viability measurements; type: cell-based, human; conditions: of 766 cancer cell lines, 72 hours, 66.4 µM to 2 nM
Summary of the method: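 500 cells/well in 1536-well plates, each line in its preferred medium; overnight incubation. Test compound acoustically dispensed at 16 concentrations, 66.4 µM–2 nM, 2-fold steps, in duplicate. After 72 h, ATP measured by CellTiter-Glo, normalized to media-only and DMSO wells. Curves fit to 2- or 3-parameter sigmoids. Sensitivity metric: AUC of optimal 8-point curve by numeric integration.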

[13] = target: PDE3A (Homo sapiens, UniProt Q14432); assay: Linker-affinity purification with DNMDP-2L resin and PDE3A immunoblot; type: binding; conditions: HeLa cell lysate, 10 µM competitor
Sequence of PDE3A (Q14432 whole entry): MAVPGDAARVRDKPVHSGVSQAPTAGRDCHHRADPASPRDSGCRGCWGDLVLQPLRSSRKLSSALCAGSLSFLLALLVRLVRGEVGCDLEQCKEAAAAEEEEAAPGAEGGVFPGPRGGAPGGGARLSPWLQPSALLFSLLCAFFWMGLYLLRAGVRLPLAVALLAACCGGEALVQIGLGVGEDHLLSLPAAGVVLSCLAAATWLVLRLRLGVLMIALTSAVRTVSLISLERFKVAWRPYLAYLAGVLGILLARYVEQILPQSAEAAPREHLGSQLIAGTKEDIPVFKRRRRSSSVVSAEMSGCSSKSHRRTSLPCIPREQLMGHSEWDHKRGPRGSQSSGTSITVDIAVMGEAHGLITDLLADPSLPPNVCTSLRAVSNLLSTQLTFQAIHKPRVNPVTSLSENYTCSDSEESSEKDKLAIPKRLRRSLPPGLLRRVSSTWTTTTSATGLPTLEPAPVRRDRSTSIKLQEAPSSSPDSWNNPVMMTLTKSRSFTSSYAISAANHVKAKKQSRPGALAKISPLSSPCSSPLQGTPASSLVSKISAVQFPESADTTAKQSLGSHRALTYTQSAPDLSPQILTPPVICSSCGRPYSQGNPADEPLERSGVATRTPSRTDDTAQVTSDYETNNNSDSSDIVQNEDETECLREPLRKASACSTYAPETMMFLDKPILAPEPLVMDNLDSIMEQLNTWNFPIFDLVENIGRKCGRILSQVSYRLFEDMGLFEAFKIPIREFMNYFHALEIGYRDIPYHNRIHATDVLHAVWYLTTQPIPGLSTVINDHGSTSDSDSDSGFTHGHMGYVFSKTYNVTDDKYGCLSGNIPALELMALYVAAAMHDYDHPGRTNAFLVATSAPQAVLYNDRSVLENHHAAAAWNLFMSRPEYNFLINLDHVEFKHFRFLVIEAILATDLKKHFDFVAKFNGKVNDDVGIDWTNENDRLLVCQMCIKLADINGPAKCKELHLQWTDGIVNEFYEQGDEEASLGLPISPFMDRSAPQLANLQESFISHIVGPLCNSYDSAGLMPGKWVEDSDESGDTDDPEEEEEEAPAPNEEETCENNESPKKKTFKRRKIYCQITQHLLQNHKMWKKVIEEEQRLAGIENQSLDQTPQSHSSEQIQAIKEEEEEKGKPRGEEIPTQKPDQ
Summary of the method: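 200 µg lysate incubated 4 h with resin-coupled linker analogue, competitor compounds added beforehand. Three washes in buffer with 10 µM compound. Bound protein resolved by SDS-PAGE; anti-PDE3A immunoblot (1:1000, overnight, 4 °C); infrared detection.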

[14] = test system: PDE3; conditions: read-out: PDE3 IC50; cited from earlier work

Compound: CCN(CC)c1ccc(C2=NNC(=O)CC2C)cc1 (stereo not shown) [DNMDP-3]
activity compared with (R)-DNMDP [1]: tested similarly to (R)-DNMDP

Compound: CN(C(=O)CCCOc1ccc2[nH]c(=O)ccc2c1)C1CCCCC1 [cilostamide]
rescue of DNMDP cytotoxicity [2]: able to rescue DNMDP cytotoxicity in a dose-dependent manner

Compound: CC(C)C(=O)c1c(C(C)C)nn2ccccc12 [idubilast]
competition with DNMDP (rescue) [2]: not effective competitors

Compound: OCCN(CCO)c1nc(N2CCCCC2)c2nc(N(CCO)CCO)nc(N3CCCCC3)c2n1 [dipyridamole]
competition with DNMDP (rescue) [2]: not effective competitors

Compound: Cc1[nH]c(=O)c(C#N)cc1-c1ccncc1 [milrinone]
rank in bioactives screen for rescue of cell death induced by DNMDP [2]: three most potent compounds
rescue of DNMDP cytotoxicity [2]: able to rescue DNMDP cytotoxicity in a dose-dependent manner

Compound: CCN(CC)c1ccc(C2=NNC(=O)C[C@H]2C)cc1 [DNMDP-2]
activity compared with (R)-DNMDP [1]: tested similarly to (R)-DNMDP

Compound: CCCc1nn(C)c2c(=O)[nH]c(-c3cc(S(=O)(=O)N4CCN(C)CC4)ccc3OCC)nc12 [sildenafil]
competition with DNMDP (rescue) [2]: not effective competitors

EC50 [3]: > 1000 nM
EC50 [5]: 10 to 100 nM
EC50 [6]: > 1000 nM
EC50 [8]: 10 to 100 nM
kinase inhibition across 234 kinases [9]: no kinase inhibition
EC50 ([1]; Homo sapiens, HeLa, 48 h): 10 to 100 nM
EC50 [10]: > 1000 nM
Compound: CCN(CC)c1ccc(C2=NNC(=O)CC2C)cc1[N+](=O)[O-] (stereo not shown) [DNMDP, 6-(4-(diethylamino)-3-nitrophenyl)-5-methyl-4,5-dihydropyridazin-3(2H)-one]
selective toxicity in dose-response retest [4]: specifically toxic to the NCI-H1734 cell line
complex formation of V5-tagged SIRT7 and SLFN12 with PDE3A [7]: enhanced complex formation
EC70 concentration ([1]; HeLa, 48 hours): 30 nM
induction of apoptosis (caspase activity, PARP cleavage) [11]: undergo apoptosis
number of cell lines sensitive with a robust Z-score lower than -4 [12]: 22 cell lines

blocking of PDE3A binding to the tethered linker analogue [13]: blocked
Compound: COc1cc2c(cc1OC)-c1c/c(=N\c3c(C)cc(C)cc3C)n(C)c(=O)n1CC2 [trequinsin]
effect on HeLa cell viability ([1]; HeLa, up to 10 µM, 48 hours): did not affect HeLa cell viability in any detectable way
IC50 [14]: 0.25 nM

Compound: O=C1CCc2cc(OCCCCc3nnnn3C3CCCCC3)ccc2N1 [cilostazol]
rank in bioactives screen for rescue of cell death induced by DNMDP [2]: three most potent compounds

Compound: CCCc1nc(C)c2c(=O)[nH]c(-c3cc(S(=O)(=O)N4CCN(CC)CC4)ccc3OCC)nn12 [vardenafil]
competition with DNMDP (rescue) [2]: not effective competitors

Compound: CCN(CCOCCOCCNC(=O)OC(C)(C)C)c1ccc(C2=NNC(=O)C[C@H]2C)cc1 [DNMDP-2L]
rescue of DNMDP cytotoxicity [2]: same DNMDP cytotoxicity rescue phenotype as non-cytotoxic PDE3 inhibitors

Compound: C[C@@H]1CC(=O)NN=C1c1ccc(NN=C(C#N)C#N)cc1 [levosimendan]
rank in bioactives screen for rescue of cell death induced by DNMDP [2]: three most potent compounds
rescue of DNMDP cytotoxicity [2]: able to rescue DNMDP cytotoxicity in a dose-dependent manner
